Results on 26 compounds are retold here after article PMC4518544 (Journal of medicinal chemistry, 2015).

“Also recorded” adds a separate entry of the source. Where two headings read alike, the source gives them in different places.

Series [1] concerns the target Grp94. To be noted: read-out: Kd for Grp94; cited from earlier work.
In series [2] the target is T1, Grp94 (Canis lupus familiaris, UniProt P41148). Nature of the series: FP competition binding assay, Grp94. On the set-up: species or system Canine. The settings on record: for decrease in affinity for Grp94 of N3-substituted compounds: compared to the N9-series; for Hsp90α/Grp94: ratio of IC50 values, Table 4; for decrease in Grp94 activity on linker substitution: relative to S-linked 9g; for diminished potency for Grp94 on substitution of N3 with C: relative to 18a and 18c.
T1 sequence (P41148 22-804): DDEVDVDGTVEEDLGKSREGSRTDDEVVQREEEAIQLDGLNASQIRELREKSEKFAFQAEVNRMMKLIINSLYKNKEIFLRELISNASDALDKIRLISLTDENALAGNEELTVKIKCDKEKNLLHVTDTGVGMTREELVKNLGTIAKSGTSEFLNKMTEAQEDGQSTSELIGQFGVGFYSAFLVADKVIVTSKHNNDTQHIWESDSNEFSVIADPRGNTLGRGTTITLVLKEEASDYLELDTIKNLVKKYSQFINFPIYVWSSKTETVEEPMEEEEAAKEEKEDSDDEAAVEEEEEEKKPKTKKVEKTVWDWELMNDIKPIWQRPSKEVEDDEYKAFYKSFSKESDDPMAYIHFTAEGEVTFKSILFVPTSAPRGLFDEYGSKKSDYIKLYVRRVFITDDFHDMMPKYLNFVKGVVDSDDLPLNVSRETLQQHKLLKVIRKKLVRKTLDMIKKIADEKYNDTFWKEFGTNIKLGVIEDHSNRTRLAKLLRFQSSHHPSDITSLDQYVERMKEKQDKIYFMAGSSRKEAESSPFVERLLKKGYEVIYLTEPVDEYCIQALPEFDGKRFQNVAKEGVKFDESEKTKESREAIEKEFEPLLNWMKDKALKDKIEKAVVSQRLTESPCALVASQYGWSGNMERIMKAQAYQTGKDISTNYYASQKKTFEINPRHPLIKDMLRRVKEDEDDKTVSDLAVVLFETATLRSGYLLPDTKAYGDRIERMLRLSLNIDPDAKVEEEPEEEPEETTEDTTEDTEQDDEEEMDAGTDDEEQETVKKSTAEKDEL

The next series has as its target Hsp90α (Homo sapiens, UniProt P07900). Nature of the series: FP competition binding assay, Hsp90α.
Another series addresses Hsp90β (Homo sapiens, UniProt P08238). Briefly: FP competition binding assay, Hsp90β.
The next series has as its system scanEDGE 97 kinase panel. Nature of the series: scanEDGE kinase competition binding panel. To be noted: 10 μM. The method, boiled down:
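Competition binding panel. Kinase, biotinylated-ligand streptavidin beads and test compound (from 40× DMSO stocks) were incubated 1 h at room temperature in binding buffer with 6 mM DTT. Beads were washed and eluted 30 min with 0.5 μM free ligand. Eluted kinase was measured by qPCR.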

The next series relates to TLR9. Nature of the series: TLR9 assay in transfected HEK 293T cells. To be noted: 24 h treatment. It is filed as cell-based. The method, boiled down:
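HEK 293T cells were transfected with HA-tagged human TLR9 and split onto chamber slides 24 h later, then treated 24 h at varying concentrations. Cells were fixed (4% paraformaldehyde, 20 min), permeabilized (0.1% Triton X-100, 10 min) and blocked (3% BSA, 30 min). Staining used anti-HA (1:250, 1 h) or normal rabbit IgG, then Cy3 anti-rabbit (1:400), with DAPI mounting. Confocal imaging; fluorescence intensity was normalized to cell number.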

Series [3] concerns CpG induced TNF-α production. Nature of the series: TNFα ELISA, Raw264.7 cells stimulated with CpG. The settings on record: 18 h treatment. It counts as cell-based, mouse.
The test system of series [4] is TNFα production in cells stimulated by LPS. Briefly: TNFα ELISA, Raw264.7 cells stimulated with LPS. It counts as cell-based, mouse. To be noted: Hsp90-mediated effect. In general terms: In an ELISA, binding on a coated surface is turned into a signal by an enzyme label.
Series [5] concerns IGF-II secretion by differentiated myoblasts. Nature of the series: C2C12 differentiation and IGF-II secretion assay. It is filed as cell-based, mouse. The settings on record: 24 h treatment. A digest of the protocol: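 C2C12 mouse myoblasts kept in DMEM with 10% FBS. Differentiation was induced by switching to DMEM with 2% horse serum (36–48 h). After the switch, cells were treated 24 h. Medium was incubated overnight at 4 °C in anti-IGF-II-coated ELISA wells, then detected with biotinylated anti-IGF-II, HRP-streptavidin and TMB. Read at 450 nm and quantified against a recombinant IGF-II standard curve.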

Another series has as its system HER2. Briefly: Immunoblotting of HER2 in SKBr3 cells. It is filed as cell-based. A digest of the protocol: (§1)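 SKBr3 cells were treated 24 h with DMSO or test compound and lysed in RIPA buffer (pH 7.4) with protease inhibitors. Protein was measured by BCA, and 5–50 μg was run on SDS–PAGE and transferred to nitrocellulose. Blots were probed for HER2 (1:500), Hsp70 (1:2500), cleaved PARP (1:2500) and β-actin (1:3000), then HRP secondary, ECL and film, with densitometry. Triplicate experiments.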
(In general: In western blotting, separated proteins are transferred to a membrane and probed.)

Another series has as its system Hsp70. Nature of the series: Immunoblotting of Hsp70 in SKBr3 cells. It is filed as cell-based. The method, boiled down: as §1
A further series can be described thus: Aqueous solubility. To be noted: water. It is filed as physicochemical.
Series [6] relates to HER2-overexpressing SKBr3 cells. To be noted: cited from earlier work.
Another series has as its system cleaved PARP. Briefly: Immunoblotting of cleaved PARP in SKBr3 cells. It is filed as cell-based. To be noted: 100 μM. The method, boiled down:
as §1

In another series the test system is SKBr3 cells. Briefly: CellTiter-Glo cell viability assay. It is filed as cell-based. To be noted: 100 μM, 72 h. The method, boiled down: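 SKBr3 cells were grown in McCoy's 5A with 10% FBS at 37 °C under CO2, then treated 72 h with vehicle or test compound in quadruplicate wells. Viable cells were measured by CellTiter-Glo ATP luminescence. Points are means, n = 4.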

In series [7] the target is T1, Grp94. To be noted: cited from earlier work.

Hsp90β, sequence (P08238 whole entry): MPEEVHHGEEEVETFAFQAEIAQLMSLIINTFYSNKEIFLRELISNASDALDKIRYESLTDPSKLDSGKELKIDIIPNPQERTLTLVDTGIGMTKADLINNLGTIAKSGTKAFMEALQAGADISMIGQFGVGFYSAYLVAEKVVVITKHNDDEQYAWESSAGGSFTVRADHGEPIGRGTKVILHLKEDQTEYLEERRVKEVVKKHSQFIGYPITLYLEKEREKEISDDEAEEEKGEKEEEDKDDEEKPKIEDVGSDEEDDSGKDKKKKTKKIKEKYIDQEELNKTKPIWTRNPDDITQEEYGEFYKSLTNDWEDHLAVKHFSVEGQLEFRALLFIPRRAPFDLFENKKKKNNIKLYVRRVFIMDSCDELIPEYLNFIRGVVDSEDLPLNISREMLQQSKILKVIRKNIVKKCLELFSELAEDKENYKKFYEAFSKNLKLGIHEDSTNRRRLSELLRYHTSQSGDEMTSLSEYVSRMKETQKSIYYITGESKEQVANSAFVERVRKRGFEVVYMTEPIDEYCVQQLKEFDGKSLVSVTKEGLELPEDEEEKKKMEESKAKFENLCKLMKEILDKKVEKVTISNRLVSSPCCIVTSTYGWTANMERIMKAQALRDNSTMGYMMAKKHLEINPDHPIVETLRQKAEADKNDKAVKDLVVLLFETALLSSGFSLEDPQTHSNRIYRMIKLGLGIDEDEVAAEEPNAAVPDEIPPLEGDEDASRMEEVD

For orientation: Kd means a measure of binding affinity in units of concentration. With 5′-N-ethylcarboxamidoadenosine [NECA], the Kd on Grp94 [1] is 0.2 µM.
Usually IC50 stands for the concentration that gives 50% inhibition. On to `C#CCCCn1cnc(N)c2nc(Sc3ccccc3Cl)nc1-2` [9a′, 8-(2-Chlorophenylthio)-3-(pent-4-ynyl)-3H-purin-6-amine], for which, at Grp94 [2], the IC50 stood at 100 ± 10 µM and the “decrease in affinity for Grp94 of N3-substituted compounds” value (from here on “decrease in affinity for Grp94”) is 10–400 fold.
For the compound `C#CCCCn1cnc(N)c2nc(Sc3ccccc3OC)nc1-2` [9b′, 8-(2-Methoxyphenylthio)-3-(pent-4-ynyl)-3H-purin-6-amine], the IC50 on Grp94 [2] is over 100 µM.
On the same count and under the same terms, the same measure for `C#CCCCn1cnc(N)c2nc(Sc3ccccc3CO)nc1-2` [9c′, (2-(6-Amino-3-(pent-4-ynyl)-3H-purin-8-ylthio)phenyl)methanol]: over 100 µM; for `C#CCCCn1cnc(N)c2nc(Sc3ccccc3OC(F)(F)F)nc1-2` [9d′, 3-(Pent-4-ynyl)-8-(2-(trifluoromethoxy)phenylthio)-3H-purin-6-amine]: over 100 µM.
With `C#CCCCn1cnc(N)c2nc(Sc3ccc(Cl)cc3Cl)nc1-2` [9g′, 8-(2,4-Dichlorophenylthio)-3-(pent-4-ynyl)-3H-purin-6-amine], at Grp94 [2], the IC50 amounted to 2.37 ± 0.79 µM, the “decrease in affinity for Grp94” value was 10–400 fold and the Hsp90α/Grp94 was over 210 µM.
On Grp94 [2], `C#CCCCn1cnc(N)c2nc(Sc3ccc(OC)cc3OC)nc1-2` [9j′, 8-(2,4-Dimethoxyphenylthio)-3-(pent-4-ynyl)-3H-purin-6-amine] gave an IC50 of over 100 µM.
Regarding `C#CCCCn1cnc(N)c2nc(Sc3cc(Cl)ccc3Cl)nc1-2` [9k′, 8-(2,5-Dichlorophenylthio)-3-(pent-4-ynyl)-3H-purin-6-amine], on Grp94 [2], the IC50 was 35.3 ± 5 µM and the “decrease in affinity for Grp94” value is on record as 10–400 fold.
`C#CCCCn1cnc(N)c2nc(Sc3cc(C)ccc3C)nc1-2` [9l′, 8-(2,5-Dimethylphenylthio)-3-(pent-4-ynyl)-3H-purin-6-amine]: the IC50 on Grp94 [2] was over 100 µM.
As for `C#CCCCn1cnc(N)c2nc(Sc3cc(C(F)(F)F)ccc3Cl)nc1-2` [9m′, 8-(2-Chloro-5-(trifluoromethyl)phenylthio)-3-(pent-4-ynyl)-3H-purin-6-amine], the IC50 at Hsp90α, on Hsp90β and on Grp94 [2] was over 100 µM each time.
For the compound `C#CCCCn1cnc(N)c2nc(Sc3cc(Cl)cc(Cl)c3)nc1-2` [9n′, 8-(3,5-Dichlorophenylthio)-3-(pent-4-ynyl)-3H-purin-6-amine], the IC50 on Hsp90β (read-out: IC50 Hsp90β, FP competition, Cy3B-GM probe) is over 100 µM; on Grp94 [2] (read-out: IC50 Grp94, FP competition, Cy3B-GM probe) it was 100 ± 8 µM. The “decrease in affinity for Grp94” value on Grp94 [2] is given as 10–400 fold.
For the compound `C#CCCCn1cnc(N)c2nc(Sc3cc(C)cc(C)c3)nc1-2` [9q′, 8-(3,5-Dimethylphenylthio)-3-(pent-4-ynyl)-3H-purin-6-amine], the IC50 on Grp94 [2] is over 100 µM.
Regarding `C#CCCCn1cnc(N)c2nc(Sc3cc(Cl)c(Cl)cc3Cl)nc1-2` [9v′, 3-(Pent-4-ynyl)-8-(2,4,5-trichlorophenylthio)-3H-purin-6-amine], at Grp94 [2], the IC50 stood at 2.08 µM, the “decrease in affinity for Grp94” value is 10–400 fold and the Hsp90α/Grp94 is over 48 µM.
As to `C#CCCCn1cnc(N)c2nc(Sc3c(C)cc(C)cc3C)nc1-2` [9w′, 8-(Mesitylthio)-3-(pent-4-ynyl)-3H-purin-6-amine], at Grp94 [2], the IC50 amounted to 20 ± 5 µM, the “decrease in affinity for Grp94” value was 10–400 fold and the Hsp90α/Grp94 is over 5 µM.
As to `C#CCCCCn1c(Sc2cc(Cl)cc(Cl)c2)nc2c(N)ncnc21` [13b, 8-((3,5-Dichlorophenyl)thio)-9-(hex-5-yn-1-yl)-9H-purin-6-amine], the “decrease in potency for Grp94” value on Grp94 [2] (relative to 9n, chain length five to six carbons) is “approximately 3 fold”.
In the case of `C#CCCCn1c(S(=O)(=O)c2ccc(Cl)cc2Cl)nc2c(N)ncnc21` [14b, 8-((2,4-Dichlorophenyl)sulfonyl)-9-(pent-4-yn-1-yl)-9H-purin-6-amine], at Grp94 [2], the “decrease in Grp94 activity on linker substitution” value is ~ 40 fold.
For the compound `C#CCCCn1c(Oc2ccc(Cl)cc2Cl)nc2c(N)ncnc21` [14c, 8-(2,4-Dichlorophenoxy)-9-(pent-4-yn-1-yl)-9H-purin-6-amine], the “decrease in Grp94 activity on linker substitution” value on Grp94 [2] is 4–6 fold.
On the same count and under the same terms, the same measure for `C#CCCCn1c(Cc2ccc(Cl)cc2Cl)nc2c(N)ncnc21` [14d, 8-(2,4-Dichlorobenzyl)-9-(pent-4-yn-1-yl)-9H-purin-6-amine]: 4–6 fold.
By solubility is commonly meant how much of the substance goes into solution per volume. Low readings indicate little dissolved substance, high ones much dissolved substance. In the case of `CC(C)NCCCn1c(Sc2cc(Cl)cc(Cl)c2)nc2c(N)ncnc21` [18c, 8-((3,5-Dichlorophenyl)thio)-9-(3-(isopropylamino)propyl)-9H-purin-6-amine], the “selectivity for Grp94 over Hsp90α/β” value at Grp94 [2] was over 100 fold. The “interaction with kinase panel” value in the series on scanEDGE 97 kinase panel is listed as “inert”. Also, the “expression of TLR9 in the post-ER compartment” value with TLR9 is “dose-dependently inhibited”. In series [3], the “CpG induced TNF-α production” value is “dose-dependently inhibited”. Further, the “TNFα production in cells stimulated by LPS” value in [4] is recorded as “lack of activity”. In [5], the “IGF-II secretion by differentiated myoblasts” value is “dose-dependently inhibited”. Moreover, the “steady-state levels of HER2 kinase” value in the series on HER2 (HER2 overexpressing breast cancer cells, 24 h) was “reduced”. Also, the Hsp70 induction result in the series on Hsp70 (24 h) is listed as “no Hsp70 induction; also recorded: did not modulate”. The solubility in “Aqueous solubility” was over 10000 µg/mL. Moreover, in series [6], the “growth of SKBr3 cells” value was “growth impairment”.
Regarding `CC(C)NCCCn1cnc(N)c2nc(Sc3cc(Cl)cc(Cl)c3)nc1-2` [18c′, 8-((3,5-Dichlorophenyl)thio)-3-(3-(isopropylamino)propyl)-3H-purin-6-amine], at Grp94 [2], the “decrease in affinity for Grp94” value is listed as 10–400 fold and the Hsp90α/Grp94 was over 39 µM.
Consider `CC(C)NCCCn1c(Sc2ccc(Cl)cc2Cl)nc2c(N)nccc21` [18d, 2-((2,4-Dichlorophenyl)thio)-1-(3-(isopropylamino)propyl)-1H-imidazo[4,5-c]pyridin-4-amine], for which the “diminished potency for Grp94 on substitution of N3 with C” value at Grp94 [2] is listed as 5–8 fold.
On the same count and under the same terms, the same measure for `CC(C)NCCCn1c(Sc2cc(Cl)cc(Cl)c2)nc2c(N)nccc21` [18e, 2-((3,5-Dichlorophenyl)thio)-1-(3-(isopropylamino)propyl)-1H-imidazo[4,5-c]pyridin-4-amine]: 5–8 fold.
Consider `CC(C)NCCCn1c(Sc2cc3c(cc2N(C)C)OCO3)nc2c(N)ncnc21` [18g], for which, at Grp94 [2], the “loss of affinity for Grp94 compared to PU-H71 (5)” value is 10 fold and the “lower affinity for Grp94 compared to Hsp90α” value was ~ 3 fold.
Turning to `COC(=O)c1c(O)cc(O)c(Cl)c1CCc1nccn1Cc1ccccc1` [compound 3], the HER2 level result in the series on HER2 (SKBr3 cells, 100 μM) is “possibly a slight reduction in HER2”. In addition, in the series on HER2 (up to 10 μM), the “effect in SKBr3 cells” value is recorded as “no effect”. Moreover, in the series on Hsp70 (100 μM), the Hsp70 induction entry is listed as “Hsp70 induction”. The PARP cleavage entry with cleaved PARP is given as “minor PARP cleavage”. In addition, in the series with SKBr3 cells, the cell viability entry is “cellular toxicity”. Further, the “antiproliferative effects against SKBr3 cells” value in [6] is listed as “lacked antiproliferative effects”.
On Hsp90α, `C#CCCCn1cnc(N)c2nc(Sc3ccc(C)cc3C)nc1-2` [compound 4, 8-(2,4-Dimethylphenylthio)-3-(pent-4-ynyl)-3H-purin-6-amine] returned an IC50 of over 250 µM.
Take `CN(C)c1cc2c(cc1Sc1nc3c(N)nccc3n1CCNCC(C)(C)C)OCO2` [compound 22]: on Grp94 [7], the “lower affinity for Grp94 than for Hsp90α or Hsp90β” value is ~ 6 fold.
